ChEMBL document CHEMBL1126084, “2-Acetylpyridine thiocarbonohydrazones. Potent inactivators of herpes simplex virus ribonucleotide reductase” (J Med Chem, 1992)

Key:
[1] = target: T1, Ribonucleoside-diphosphate reductase RR1 (Homo sapiens) (UniProt P23921+Q7LG56+P31350); test: Apparent enzyme activity measured as the ratio of HSV-1 and human enzyme inhibition induces; assay type: functional; conditions: Human alphaherpesvirus 1
Summary of the method: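 Apparent selectivity is the ratio of HSV-1 to human inhibition indices, each from eq 1 at 5 μM inhibitor or at the indicated concentration for each enzyme.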

[2] = target: T1, Ribonucleoside-diphosphate reductase RR1 (Homo sapiens); test: Inactivation of human ribonucleotide reductase by the compound (5 uM) at rate constant K inact.; assay type: protein-complex assay
Summary of the method: (§1)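 The ATP contributed about 3 μM iron, keeping inhibitors iron-complexed. Reactions ran ±5 μM inhibitor unless otherwise indicated. kinact (per hour, net over the control) and v0 came from iterative nonlinear least-squares fits of decelerating time courses.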

Human alphaherpesvirus 1 [3] = test: Inhibition of HSV-1 ribonucleotide reductase by the compound (5 uM); assay type: functional
Summary of the method: (§2)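 Partially purified HSV-1 ribonucleotide reductase, assayed by reduction of purified [14C]CDP in 200 mM Hepes Na+ pH 7.7, 10 mM dithiothreitol, 2 μM CDP (500 Ci/mol, 3–4 × Km), with and without 5 μM inhibitor unless otherwise indicated. First-order kinact (per hour) and v0 of decelerating product time courses come from iterative nonlinear least squares. kinact is the net increase over the uninhibited control, and % inhibition refers to v0.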

Human alphaherpesvirus 1 [4] = test: Inhibitory index against HSV-1 ribonucleotide reductase calculated as, [1+k inact/f+0.01] where f = 1-% inhibition/100).; assay type: functional
Summary of the method: (§3)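 Index per eq 1 combines kinact and percent inhibition of initial velocity from reductase reactions ±5 μM inhibitor (unless otherwise indicated). 0.99 is subtracted from the calculated ratio, so a non-inhibiting, non-inactivating compound scores zero. HSV-1 and human enzymes were assayed under their respective conditions.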

[5] = target: T1, Ribonucleoside-diphosphate reductase RR1 (Homo sapiens); test: Inhibition of human ribonucleotide reductase by the compound (5 uM); assay type: protein-complex assay; summary of the method: as §1
Human alphaherpesvirus 1 [6] = test: Inactivation of HSV-1 ribonucleotide reductase by the compound (5 uM) at rate constant K inact.; assay type: functional; summary of the method: as §2
[7] = target: T1, Ribonucleoside-diphosphate reductase RR1 (Homo sapiens); test: Inhibitory index against human ribonucleotide reductase calculated as, [1+k inact/f+0.01] where f = 1-% inhibition/100).; assay type: protein-complex assay; summary of the method: as §3
[8] = target: T1, Ribonucleoside-diphosphate reductase RR1 (Homo sapiens); test: Inhibition of human ribonucleotide reductase; assay type: protein-complex assay; design: concentration or dose not given beside the values; conditions: concentration not given here; summary of the method: as §1
Human alphaherpesvirus 1 [9] = test: Inhibitory index against HSV-1 ribonucleotide reductase; summary of the method: as §3
[10] = target: T1, Ribonucleoside-diphosphate reductase RR1 (Homo sapiens); test: Inhibitory index against human ribonucleotide reductase; assay type: protein-complex assay; summary of the method: as §3
Human alphaherpesvirus 1 [11] = test: Inactivation of HSV-1 ribonucleotide reductase at rate constant K inact; summary of the method: as §2
Human alphaherpesvirus 1 [12] = test: Inhibition of HSV-1 ribonucleotide reductase; design: concentration or dose not given beside the values; conditions: concentration not given here; summary of the method: as §2
[13] = target: T1, Ribonucleoside-diphosphate reductase RR1 (Homo sapiens); test: Inactivation of human ribonucleotide reductase at rate constant K inact; assay type: protein-complex assay; summary of the method: as §1
[14] = pKa value of the compound; assay type: physicochemical
Summary of the method: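 Protonation and anion-generation pKa values were determined spectrophotometrically.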

[15] = Partition coefficient (logD5.2) (octanol/pH 5.2 acetate buffer); assay type: physicochemical

Compound	Apparent selectivity (HSV-1/human inhibition index ratio) [1]	kinact [2] [h⁻¹]	inhibition [5] [%]	Inhibitory index [7]	inhibition [8] [%]	Inhibitory index (Human alphaherpesvirus 1 [9])	Inhibitory index [10]	kinact (Human alphaherpesvirus 1 [11]) [h⁻¹]	inhibition (Human alphaherpesvirus 1 [12]) [%]	kinact [13] [h⁻¹]	pKa [14]	logD [15]	Inhibition (Human alphaherpesvirus 1 [3]) [%]	Inhibitory index (Human alphaherpesvirus 1 [4])	kinact (Human alphaherpesvirus 1 [6]) [h⁻¹]
C/C(=N\N=C(/S)N/N=C(\S)Nc1cccnc1)c1ccccn1	15	0	43	0.73									18	11	9
C/C(=N\N=C(/S)N/N=C(\S)NCCN1CCOCC1)c1ccccn1	15	0.4	31	1									24	15	11
C/C(=N\N=C(/S)N/N=C(\S)NCCCN1CCOCC1)c1ccccn1	24	0	23	0.29									12	7	6.1
C/C(=N\N=C(/S)N/N=C(\S)Nc1cccc(I)c1)c1ccccn1	10				7	34	3.3	25	27	3	3.8				
C/C(=N\N=C(/S)N/N=C(\S)Nc1ccccc1Cl)c1ccccn1	21				57	27	1.3	27	0	0	3.94	2.67			
C/C(=N\N=C(/S)N/N=C(\S)Nc1ccc(C(F)(F)F)cc1)c1ccccn1	350				19	80	0.23	33	59	0	3.87				
C/C(=N\N=C(/S)N/N=C(\S)NC12CC3CC(CC(C3)C1)C2)c1ccccn1	24	0	53	1.1									47	27	14
C/C(=N\N=C(/S)N/N=C(\S)Nc1ccncc1)c1ccccn1	3.8	0	83	4.6									8	17	16
C/C(=N\N=C(/S)N/N=C(\S)Nc1cccc(Cl)c1Cl)c1ccccn1	160				30	68	0.42	49	29	0	3.86				
C/C(=N\N=C(/S)N/N=C(\S)Nc1cccc(C(F)(F)F)c1)c1ccccn1	21				31	40	1.9	34	15	1	3.89				
C/C(=N\N=C(/S)N/N=C(\S)Nc1ccccn1)c1ccccn1	33				67	65	2	28	57	0					
C/C(=N\N=C(/S)N/N=C(\S)Nc1ccc(I)cc1)c1ccccn1	560				5	29	0.05	22	24	0					
C/C(=N\N=C(/S)N/N=C(\S)Nc1ccc([N+](=O)[O-])cc1)c1ccccn1	9.1				56	38	4.2	33	14	1.3					
S=C(N/N=C/c1ccccn1)NNC(=S)Nc1ccccc1Cl	31				45	25	0.8	12	51	0					

Now from value to molecule, other results behind:

Apparent selectivity (HSV-1/human inhibition index ratio) [1]	kinact [2] [h⁻¹]	inhibition [5] [%]	Inhibitory index [7]	inhibition [8] [%]	Inhibitory index (Human alphaherpesvirus 1 [9])	Inhibitory index [10]	kinact (Human alphaherpesvirus 1 [11]) [h⁻¹]	inhibition (Human alphaherpesvirus 1 [12]) [%]	kinact [13] [h⁻¹]	pKa [14]	logD [15]	Compound	Inhibition (Human alphaherpesvirus 1 [3]) [%]	Inhibitory index (Human alphaherpesvirus 1 [4])	kinact (Human alphaherpesvirus 1 [6]) [h⁻¹]
4.6	1	51	3									C/C(=N\N=C(/S)N/N=C(\S)Nc1ccccc1C)c1ccccn1	27	14	10
23	0	54	1.1									C/C(=N\N=C(/S)N/N=C(\S)Nc1cccc(C)c1)c1ccccn1	28	26	19
66	1	9	1.2									COc1ccc(Cl)cc1/N=C(\S)N/N=C(\S)N/N=C(\C)c1ccccn1	48	78	41
4.5	2	54	5.4									C/C(=N\N=C(/S)NNC(=S)NC(=O)c1ccccc1)c1ccccn1	38	24	15
3				8	14	4.4	8	39	4		1.25	C/C(=N\N/C(S)=N/N=C(\S)N(C)C)c1ccccn1			
1.8	2	40	3.9									CCOC(=O)NC(=S)N/N=C(\S)N/N=C(\C)c1ccccn1	14	7	6
2.5	3	59	8.5									C/C(=N\N=C(/S)N/N=C(\S)Nc1ccccc1)c1ccccn1	7	21	20
26				50	25	1	25	0	0			COc1c(Cl)cccc1/N=C(\S)N/N=C(\S)N/N=C(\C)c1ccccn1			
